From the array DNA melting data of Ke et al. (doi:10.1101/2024.01.08.574731)

What was measured:
[1] = folding enthalpy; higher = less favourable; fluorescence melt of hairpins on a sequencing array, two-state fit; settings: sodium 0.088 M
Summary of the method: (§1)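 Bootstrapped two-state fits yielded melting temperature and folding enthalpy for library hairpins. Cy3 fluorescence, with annealed Cy3 and quencher oligos, was imaged on a sequenced MiSeq flow cell in 50 mM Na-HEPES pH 8.0, 25 mM NaCl in 2.5 °C steps up to 60 °C, and normalised to pre-quench Cy3 and to control constructs. Four replicates were combined by inverse variance, and fitted temperatures were raised by 9.35 °C to match UV melts.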

[2] = melting temperature; fluorescence melt of hairpins on a sequencing array, two-state fit, raised by 9.35 °C to match UV melts; settings: sodium 0.088 M
Summary of the method: as §1

Sequence | folding enthalpy [1] [kcal/mol] | Tm [2] [°C]
GATCATCGGGATGATC ((((((....)))))) | -44 | 53.5
GATCATCGTAATGATC ((((((....)))))) | -39.5 | 48.5
GATCATCGTATGATC ((((((...)))))) | -32.8 | 48.5
GATCATCGTGATGATC ((((((....)))))) | -38.4 | 57.8
GATCATCTAGATGATC ((((((....)))))) | -43.8 | 52.7
GATCATCTGCATGATC ((((((....)))))) | -36 | 46.2
GATCATGAAATGATC ((((((...)))))) | -40.9 | 58.9
GATCATGACATGATC ((((((...)))))) | -40.3 | 49.7
GATCATGACGATGATC ((((((....)))))) | -40.3 | 50.8
GATCATGCCATGATC ((((((...)))))) | -40 | 50.9
GATCATGGACATGATC ((((((....)))))) | -40.7 | 54.3
GATCATGGATATGATC ((((((....)))))) | -37.9 | 54.1
GATCATGGCAATGATC ((((((....)))))) | -41.9 | 56.7
GATCATGGGATGATC ((((((...)))))) | -30.7 | 44.6
GATCATGGTAATGATC ((((((....)))))) | -41.1 | 56.2
GATCATGTAGATGATC ((((((....)))))) | -38.9 | 51
GATCATGTCCATGATC ((((((....)))))) | -42.5 | 54.8
GATCATGTGCATGATC ((((((....)))))) | -32.3 | 50.3
GATCATGTGTATGATC ((((((....)))))) | -41.9 | 48.4
GATCATGTTAATGATC ((((((....)))))) | -40.5 | 56.2
GATCATGTTTATGATC ((((((....)))))) | -39.1 | 50
GATCATTACAATGATC ((((((....)))))) | -37.9 | 49.7
GATCATTAGATGATC ((((((...)))))) | -29.2 | 44.4
GATCATTAGCATGATC ((((((....)))))) | -32.6 | 44.2

Sequence | folding enthalpy [1] [kcal/mol] | Tm [2] [°C]
GATCATTATGATGATC ((((((....)))))) | -43.7 | 48.6
GATCATTCATATGATC ((((((....)))))) | -38.8 | 48
GATCATTCCAATGATC ((((((....)))))) | -33.9 | 50.4
GATCATTCCATGATC ((((((...)))))) | -39.4 | 51
GATCATTGAATGATC ((((((...)))))) | -35.9 | 44.4
GATCATTGATATGATC ((((((....)))))) | -28 | 45.5
GATCATTGTGATGATC ((((((....)))))) | -43.4 | 51
GATCATTGTTATGATC ((((((....)))))) | -37 | 47.3
GATCATTTTATGATC ((((((...)))))) | -30.4 | 51.4
GATCCAAATGTGGATC ((((((....)))))) | -33.8 | 48.5
GATCCAACATGGATC ((((((...)))))) | -33.7 | 50.4
GATCCAACCGTGGATC ((((((....)))))) | -30.3 | 49.8
GATCCAACCTGGATC ((((((...)))))) | -31 | 50.4
GATCCAACCTTGGATC ((((((....)))))) | -51.5 | 51.5
GATCCAACGATGGATC ((((((....)))))) | -34 | 48.1
GATCCAACTTGGATC ((((((...)))))) | -29 | 51.2
GATCCAAGCCTGGATC ((((((....)))))) | -40 | 50.6
GATCCAAGCTGGATC ((((((...)))))) | -28.8 | 50.5
GATCCAAGCTTGGATC ((((((....)))))) | -54.6 | 54.8
GATCCAAGGATGGATC ((((((....)))))) | -27.5 | 47.8
GATCCAATAGTGGATC ((((((....)))))) | -30.8 | 46.6
GATCCAATCGTGGATC ((((((....)))))) | -38.5 | 49
GATCCAATTATGGATC ((((((....)))))) | -36.5 | 50.4
GATCCAATTGTGGATC ((((((....)))))) | -32.7 | 49.6

Sequence | folding enthalpy [1] [kcal/mol] | Tm [2] [°C]
GATCCACCAATGGATC ((((((....)))))) | -36.4 | 48.5
GATCCACCATGGATC ((((((...)))))) | -37.4 | 49.7
GATCCACGCGTGGATC ((((((....)))))) | -49.9 | 64.4
GATCCACGCTTGGATC ((((((....)))))) | -38.4 | 52.5
GATCCACGGTTGGATC ((((((....)))))) | -37.7 | 48.9
GATCCACGTATGGATC ((((((....)))))) | -31.8 | 51.6
GATCCAGACTTGGATC ((((((....)))))) | -35 | 56.1
GATCCAGCACTGGATC ((((((....)))))) | -37.6 | 56
GATCCAGCATGGATC ((((((...)))))) | -45.4 | 61.1
GATCCAGCCTGGATC ((((((...)))))) | -34 | 52.2
GATCCAGCCTTGGATC ((((((....)))))) | -37.2 | 53.5
GATCCAGCTTTGGATC ((((((....)))))) | -32.1 | 51.5
GATCCAGGAAACTGGACC (.(((((....))))).) | -15.9 | 39.1
GATCCAGGAAACTGGATC (((((((....))))))) | -38.1 | 60.9
GATCCAGGAGTGGATC ((((((....)))))) | -36.7 | 52.5
GATCCAGGATTGGATC ((((((....)))))) | -39.9 | 55.1
GATCCAGGCTGGATC ((((((...)))))) | -46.7 | 53
GATCCAGGGGTGGATC ((((((....)))))) | -28.1 | 50.4
GATCCAGTAGTGGATC ((((((....)))))) | -32 | 54.2
GATCCAGTATTGGATC ((((((....)))))) | -41.8 | 57.4
GATCCAGTGGTGGATC ((((((....)))))) | -34.6 | 50.4
GATCCATAAATGGATC ((((((....)))))) | -47.5 | 50.3
GATCCATACCTGGATC ((((((....)))))) | -36.8 | 52.1
GATCCATATATGGATC ((((((....)))))) | -44.1 | 55

Sequence | folding enthalpy [1] [kcal/mol] | Tm [2] [°C]
GATCCATATTTGGATC ((((((....)))))) | -36.9 | 53.6
GATCCATCACTGGATC ((((((....)))))) | -35.6 | 50.2
GATCCATCAGTGGATC ((((((....)))))) | -34.9 | 51.6
GATCCATCGATGGATC ((((((....)))))) | -47.8 | 55.2
GATCCATCTCTGGATC ((((((....)))))) | -39.6 | 50.4
GATCCATGAATGGATC ((((((....)))))) | -45.1 | 53.3
GATCCATGCATGGATC ((((((....)))))) | -42.5 | 58.8
GATCCATTATTGGATC ((((((....)))))) | -37.1 | 52.7
GATCCATTGCTGGATC ((((((....)))))) | -36.6 | 50.8
GATCCATTTTGGATC ((((((...)))))) | -33.5 | 53.6
GATCCCAAAGGGATC ((((((...)))))) | -35.4 | 65.5
GATCCCAAAGGGGATC ((((((....)))))) | -31.7 | 57.3
GATCCCAAATGGGATC ((((((....)))))) | -36.4 | 57.7
GATCCCAACAGGGATC ((((((....)))))) | -36 | 62.4
GATCCCAACTGGGATC ((((((....)))))) | -39.5 | 63.4
GATCCCAAGAGGGATC ((((((....)))))) | -33.9 | 60.8
GATCCCAAGCGGGATC ((((((....)))))) | -32.5 | 60.6
GATCCCAATGGGGATC ((((((....)))))) | -33.2 | 60.7
GATCCCACCAGGGATC ((((((....)))))) | -41.8 | 61.4
GATCCCACCGGGATC ((((((...)))))) | -28.9 | 66.7
GATCCCACGCGGGATC ((((((....)))))) | -30.7 | 63.3
GATCCCACGGGGGATC ((((((....)))))) | -35.8 | 61.3
GATCCCAGAAGGGATC ((((((....)))))) | -34.7 | 60.4
GATCCCAGATGGGATC ((((((....)))))) | -34.1 | 57.6
